# NR3A LBD binder: modulators (binders) of human NR3A ligand-binding domain; NR3A LBD differential scanning fluorimetry, Tm shift; 0% = protein alone, 100% = glycine-bound protein; Tm shift relative to glycine control, % at 25 µM; 340,000 compounds, 2.5% hits; AID 1259313;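 active means melting temperature shift of at least 10% of the positive control shift, at one fixed dose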
# NS3 helicase inh: blocks Hepatitis C virus NS3 helicase unwinding | AID 1800 | 290,000 compounds, 0.56% hits | NS3 helicase DNA unwinding, Cy5 molecular beacon fluorescence | inhibition, % at 10.9 µM;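 active means inhibition above the mean of all tested compounds plus 3 SD, set per campaign, cut at about 35% in these data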;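 further: 0% = DMSO wells and 100% = thioflavine S control wells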
#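 test system = hepatitis C virus NS3 helicase domain fragment enzyme | reagent = annealed dual-labelled DNA beacon duplex, ATP-started | times = 1 h at 25 °C | detection = Cy5 fluorescence, 0 and 60 min reads | read-out basis = percent inhibition from t60/t0 fluorescence ratio | control set = DMSO and thioflavine S | replication = one well per compound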
# ZTA counter: ZTA (EBV) inhibition in EBNA-1 counter-screen; P03206; ZTA-DNA binding, fluorescence polarization; inhibition, % at 11 µM; 320,000 compounds, 0.15% hits; in the data active means inhibition above about 33%
# Target sequence (P03206 whole entry, looked up): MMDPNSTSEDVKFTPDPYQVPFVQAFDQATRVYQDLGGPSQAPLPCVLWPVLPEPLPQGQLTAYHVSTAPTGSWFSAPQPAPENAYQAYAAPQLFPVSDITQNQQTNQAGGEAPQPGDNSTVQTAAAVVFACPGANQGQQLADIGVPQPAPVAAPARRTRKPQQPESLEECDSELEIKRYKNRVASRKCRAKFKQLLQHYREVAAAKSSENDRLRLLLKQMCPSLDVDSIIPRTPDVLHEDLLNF
# FID counter: counter-screen for HCV NS3 helicase inhibitors: DNA intercalator displacement | DNA fluorescent intercalator displacement, fluorescence | inhibition, % at 7.9 µM | 290,000 compounds, 0.17% hits | AID 1845; in the data active means inhibition above about 37%;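 further: 0% = vehicle and 100% = reference compound; higher means more ethidium bromide displaced from hairpin DNA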
# FGF22 binding: shifts melting point of recombinant human FGF22 | Q9HCT0 | recombinant FGF22 thermal shift, SYPRO orange fluorescence; percent of sucrose octasulfate shift, DMSO zero | activity (Tm shift, normalised), % at 9.99 µM | 340,000 compounds, 1.5% hits;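 active means mean Tm shift, scaled 0 neutral to 100 positive control, at about 1.3% or above, every replicate too, limit read from the data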
# Target sequence (Q9HCT0 whole entry, looked up): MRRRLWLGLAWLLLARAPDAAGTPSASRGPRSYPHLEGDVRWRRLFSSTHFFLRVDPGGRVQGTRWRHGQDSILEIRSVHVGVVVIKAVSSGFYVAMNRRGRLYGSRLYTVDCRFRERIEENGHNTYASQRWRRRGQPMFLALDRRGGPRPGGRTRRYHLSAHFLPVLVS
# EBNA-1 inh: blocks EBNA-1 binding to DNA. EBNA-1 DNA binding, fluorescence polarization. inhibition, % at 14.8 µM. 300,000 compounds, 0.34% hits. AID 1950; in the data active means inhibition above about 28%
# Active calls of the source: *; x = no result given. Only some compounds are listed: those with a hit (about 3.6% of all), similar ones and a draw of the others.
SMILES,NR3A LBD binder,NS3 helicase inh,ZTA counter,FID counter,FGF22 binding,EBNA-1 inh
C[C@H]1CN([C@@H](C)CO)C(=O)c2cccc(NC(=O)c3nc4ccccc4s3)c2O[C@H]1CN(C)CC1CC1,x,x,x,x,0,x
CCCCCC(=O)Nc1cc(N(C)C)nc2ccccc12,-2,-13,-3,16,x,2
CCOC(=O)/C(C)=N/NC(=O)c1ccc([N+](=O)[O-])cc1,0,12,-3,0,44*,-5
O=C(Nc1cccc(F)c1)c1cccnc1NCCc1ccccc1,17*,-20,-1,7,x,6
CC1CCN(CC(=O)c2cccs2)CC1,0,6,-10,-2,44*,1
CCCC(=O)Nc1ccc(C(=O)Nc2cc(C(F)(F)F)ccc2Cl)cc1,-1,3,-3,-4,x,2
O=C(COc1cccc(C(F)(F)F)c1)Nc1ccc2[nH]ncc2c1,18*,-6,7,-7,1,1
Cc1ccc(C(=O)O)cc1NC(=S)NC(=O)c1ccc([N+](=O)[O-])c(C)c1,-2,2,0,-17,43*,-1
Cc1c(-n2c(SCC(=O)NC(C)C(C)C)nc3ccccc3c2=O)c(=O)n(-c2ccccc2)n1C (stereo unspecified),2,-1,-9,-18,43*,3
O=C(C[C@H]1C=C[C@H](NS(=O)(=O)c2ccc(F)cc2)[C@H](CO)O1)NCCN1CCCCC1,x,x,x,x,0,x
O=C(O)c1ccccc1C(=O)c1ccc(Cl)cc1,0,-7,2,-1,0,1
O=C(NCC[C@H]1CC[C@@H](NC(=O)c2cccnc2)[C@H](CO)O1)Nc1ccc(F)cc1,x,x,x,x,0,x
COc1ccc(NC(=O)Nc2ccc3[nH]ccc3c2)cc1,35*,x,-4,x,0,-4
CCOc1cc(CNc2ncn[nH]2)ccc1OCC(=O)NC(C)(C)C,0,-6,12,-2,43*,2
COC(=O)CN1C(=S)N(c2ccc(F)cc2)C(=O)C1CC(=O)Nc1ccc(F)cc1 (stereo unspecified),5,9,4,-1,0,-1
C[C@H](CO)N1C[C@H](C)[C@H](CN(C)Cc2ccc(O)cc2)OCc2cnnn2CCCC1=O,x,x,x,x,0,x
COc1ccc2c3c([nH]c2c1)[C@@H](CO)N(C(=O)c1cccc(F)c1)CC31CN(C(=O)c2ccccc2)C1,x,x,x,x,0,x
O=C(Nc1ccccn1)c1ccc(Br)c(S(=O)(=O)N2CCCCC2)c1,13*,-8,-8,-8,0,3
O=C(COc1ccc(C(=S)N2CCCC2)cc1)Nc1ccccc1C(F)(F)F,0,0,17,-27,0,6
CC(C)[C@@H](C(=O)NC1CCN(Cc2ccccc2)CC1)N1C(=O)N2CCc3c([nH]c4ccccc34)[C@@]2(C)C1=O,37*,-98,-3,18,0,-5
CCOc1cc(-c2nc(-c3ccc(OC)cc3)no2)cc(OCC)c1OCC,0,-5,9,-1,x,18
CN(CC(=O)Nc1cccc(F)c1)C(=O)c1cn(-c2ccccc2)nc1-c1ccc(Cl)cc1,27*,x,-16,x,0,x
CCOC(=O)c1cnc2c(CC)cccc2c1NCCN1CCOCC1,-5,11,-17,3,0,-4
COc1ccc(Oc2ccc(/C=N/NC(=O)c3cccnc3)cc2[N+](=O)[O-])cc1,-3,12,1,1,43*,-8
COC(=O)c1ccc(NC(=O)Nc2ccc(F)cc2)cc1,18*,-6,5,-4,x,6
C[C@@H]1CCCCO[C@@H](CN(C)Cc2ccccc2)[C@@H](C)CN([C@H](C)CO)C(=O)c2cc(NC(=O)CCC(F)(F)F)ccc2O1,x,x,x,x,0,x
CC(C)CN1CCN=C1Nc1ccccc1,-2,18,5,-5,0,7
O=C(O)c1cc(-c2ccc3c(c2)OCCO3)n[nH]1,-1,9,18,3,43*,7

# Screens deposited in PubChem BioAssay by several laboratories.
